Calls of active or inactive are those of the source. The rule behind the calls is not given here.
Key:
[1] = target: Transcription factor p65 (Mus musculus) (UniProt Q04207); assay: Inhibition of LPS-induced NF-kappaB p65 binding to DNA in mouse RAW264.7 cells at 10 to 40 uM after 1.5 hrs by spectrophotometry; assay type: cell-based
[2] = target: Transcription factor p65 (Mus musculus) (UniProt Q04207); assay: Inhibition of LPS-induced NF-kappaB p65 binding to DNA in mouse RAW264.7 cells at 10 to 40 uM after 1.5 hrs by spectrophotometry in presence of wild type oligonucleotide; assay type: cell-based
RAW264.7 [3] = assay: Antiinflammatory activity in mouse RAW264.7 cells assessed as inhibition LPS-induced IL-1beta protein expression after 4 hrs by Western blotting analysis; assay type: functional, cell-based
In short: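 RAW 264.7 cells stimulated with LPS (1 μg/mL) with or without compound for 4 h. Lysates were resolved by 6−15% SDS-PAGE and blotted to PVDF. Blocked in 5% milk/PBST, primary antibody overnight at 4 °C, secondary antibody 2 h, detected by ECL. Triplicate, representative of three experiments.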

RAW264.7 [4] = assay: Antiinflammatory activity in mouse RAW264.7 cells assessed as inhibition LPS-induced IL-1beta mRNA expression at 40 uM after 4 hrs by RT-PCR analysis relative to control; assay type: functional
In short: (§1)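 RAW 264.7 cells stimulated with LPS (1 μg/mL) with or without compound for 4 h. Total RNA was isolated and cytokine mRNA was analysed by RT-PCR: 94 °C 4 min, then 25−30 cycles of 94/55/72 °C for 30 s each, then 72 °C 5 min. Products were run on 2% agarose and stained with SYBR-Safe. Triplicate, representative of three experiments.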

Rattus norvegicus = assay: Antiinflammatory activity in rat paw edema model assessed as inhibition of carrageenan-induced IL-1beta protein expression in paw tissue at 20 mg/kg, po administered 30 mins prior to carrageenan challenge measured after 6 hrs by Western blotting analysis relative to vehicle-treated control; assay type: functional, organism-based; parameters: dose 20 mg/kg
In short: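 SD rats received compound orally in 0.5% CMC-Na 30 min before subplantar injection of 0.1 mL 1% carrageenan in saline. Paws were removed at 6 h, homogenized, and iNOS, COX-2 and IL-1β were assessed by Western blot. Triplicate, representative of three experiments.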

RAW264.7 [5] = assay: Antiinflammatory activity in mouse RAW264.7 cells assessed as inhibition LPS-induced IL-1beta mRNA expression at 10 uM after 4 hrs by RT-PCR analysis relative to control; assay type: functional; in short: as §1
RAW264.7 [6] = assay: Antiinflammatory activity in mouse RAW264.7 cells assessed as inhibition of LPS-induced iNOS protein expression at 20 uM after 16 hrs by Western blotting analysis relative to control; assay type: functional
In short: (§2)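 RAW 264.7 cells given LPS (1 μg/mL) with or without compound for 16 h. Cell lysates were Western blotted for iNOS and COX-2 (6−15% SDS-PAGE, PVDF, ECL detection). Performed in triplicate.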

[7] = target: T1, Nuclear factor NF-kappa-B p105 subunit (Mus musculus) (UniProt P25799); assay: Inhibition of LPS-induced NF-kappaB p50 binding to DNA in mouse RAW264.7 cells at 10 to 40 uM after 1.5 hrs by spectrophotometry in presence of wild type oligonucleotide; assay type: cell-based
T1 sequence (whole entry): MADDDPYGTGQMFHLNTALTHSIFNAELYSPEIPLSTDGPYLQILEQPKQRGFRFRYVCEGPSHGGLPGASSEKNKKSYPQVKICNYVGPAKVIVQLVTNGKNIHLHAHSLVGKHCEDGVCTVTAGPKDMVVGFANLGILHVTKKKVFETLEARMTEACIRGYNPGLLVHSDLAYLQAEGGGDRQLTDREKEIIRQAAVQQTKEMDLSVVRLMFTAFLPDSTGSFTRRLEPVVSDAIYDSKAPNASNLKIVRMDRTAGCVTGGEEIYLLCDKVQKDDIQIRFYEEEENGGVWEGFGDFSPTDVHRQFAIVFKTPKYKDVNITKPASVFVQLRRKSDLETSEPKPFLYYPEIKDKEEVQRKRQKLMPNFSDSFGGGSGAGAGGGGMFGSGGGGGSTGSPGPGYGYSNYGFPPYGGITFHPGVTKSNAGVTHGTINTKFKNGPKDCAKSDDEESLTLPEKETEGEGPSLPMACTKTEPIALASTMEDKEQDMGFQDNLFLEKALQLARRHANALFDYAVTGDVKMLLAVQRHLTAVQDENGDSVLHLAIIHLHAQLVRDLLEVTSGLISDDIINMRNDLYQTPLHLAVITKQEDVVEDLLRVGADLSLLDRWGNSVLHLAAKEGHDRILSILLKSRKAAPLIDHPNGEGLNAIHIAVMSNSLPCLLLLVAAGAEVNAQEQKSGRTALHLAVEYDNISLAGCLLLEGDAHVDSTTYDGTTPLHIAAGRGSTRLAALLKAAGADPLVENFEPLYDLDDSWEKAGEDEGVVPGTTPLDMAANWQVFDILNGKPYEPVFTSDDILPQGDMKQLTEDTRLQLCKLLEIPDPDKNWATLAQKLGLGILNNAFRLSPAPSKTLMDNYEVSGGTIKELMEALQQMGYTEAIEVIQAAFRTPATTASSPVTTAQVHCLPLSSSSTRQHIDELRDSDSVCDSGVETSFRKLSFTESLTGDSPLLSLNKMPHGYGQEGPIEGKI

RAW264.7 [8] = assay: Antiinflammatory activity in mouse RAW264.7 cells assessed as inhibition of LPS-induced iNOS protein expression at 40 uM after 16 hrs by Western blotting analysis relative to control; assay type: functional; in short: as §2
RAW264.7 [9] = assay: Antiinflammatory activity in mouse RAW264.7 cells assessed as inhibition LPS-induced TNF-alpha mRNA expression at 10 uM after 4 hrs by RT-PCR analysis relative to control; assay type: functional; in short: as §1
Mus musculus = assay: Antiinflammatory activity in ICR mouse ear edema model assessed as inhibition of TPA-induced ear edema at 10 mg/kg, po administered 30 mins prior to TPA challenge measured after 4 hrs relative to vehicle-treated control; assay type: functional
In short: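 ICR mice (male, 18−20 g, 5 weeks old) dosed orally 30 min before TPA (1.0 μg in 20 μL acetone) was applied to inner and outer surfaces of the right ear. Killed by cervical dislocation after 4 h. Edema taken as the weight of a 5 mm punch biopsy of the right ear over the left. Ear homogenates were Western blotted for iNOS, COX-2 and IL-1β.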

RAW264.7 [10] = assay: Antiinflammatory activity in mouse RAW264.7 cells assessed as inhibition of LPS-induced COX2 mRNA expression at 40 uM after 5 hrs by RT-PCR analysis relative to control; assay type: functional
In short: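 RAW 264.7 cells exposed to 1 μg/mL LPS with or without compound for 5 h. Total RNA was analysed by RT-PCR: 25−30 cycles with annealing at 55 °C. Products were separated on 2% agarose gel with SYBR-Safe staining. Experiments in triplicate.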

RAW264.7 [11] = assay: Antiinflammatory activity in mouse RAW264.7 cells assessed as inhibition of LPS-induced COX2 protein expression at 10 uM after 16 hrs by Western blotting analysis relative to control; assay type: functional; in short: as §2
RAW264.7 [12] = assay: Antiinflammatory activity in mouse RAW264.7 cells assessed as inhibition of LPS-induced iNOS protein expression at 10 uM after 16 hrs by Western blotting analysis relative to control; assay type: functional; in short: as §2

Chain of Transcription factor p65 (Mus musculus) (Q04207 whole entry): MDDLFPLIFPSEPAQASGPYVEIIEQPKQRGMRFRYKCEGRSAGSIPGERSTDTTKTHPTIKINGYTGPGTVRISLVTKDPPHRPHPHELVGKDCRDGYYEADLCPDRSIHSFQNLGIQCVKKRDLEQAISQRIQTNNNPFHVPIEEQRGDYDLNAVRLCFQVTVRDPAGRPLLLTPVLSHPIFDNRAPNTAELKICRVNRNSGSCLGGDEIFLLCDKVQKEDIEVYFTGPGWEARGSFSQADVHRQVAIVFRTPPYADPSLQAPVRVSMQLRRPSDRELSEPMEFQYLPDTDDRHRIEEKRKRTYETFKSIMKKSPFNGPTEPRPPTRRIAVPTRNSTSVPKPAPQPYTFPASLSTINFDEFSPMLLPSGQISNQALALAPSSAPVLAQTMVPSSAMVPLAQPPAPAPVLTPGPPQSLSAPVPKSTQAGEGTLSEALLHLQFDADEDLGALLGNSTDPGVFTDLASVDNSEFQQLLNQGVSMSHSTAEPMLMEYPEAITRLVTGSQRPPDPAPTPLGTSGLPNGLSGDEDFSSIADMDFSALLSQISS

For `C=C1C(=O)O[C@@H]2[C@@H]3[C@@]4(C=C[C@@]3(C)[C@]3(C4)C(=O)O[C@@H]4[C@H]5C(C)=CC[C@H]5[C@](C)(O)C[C@H](OC(C)=O)[C@H]43)[C@](C)(O)CC[C@@H]12`, the inhibition [1] was “Active”, the inhibition [2] was “inactive” and the inhibition (RAW264.7 [3]) was “Dose-dependent effect”. For the same compound, the “fold change (FC)” value (RAW264.7 [4]) was 0.21, the inhibition (Rattus norvegicus) was “Active” and the “fold change (FC)” value (RAW264.7 [5]) was 0.26. The inhibition (RAW264.7 [5]) was “Active”, the “fold change (FC)” value (RAW264.7 [6]) was 0.29 and the inhibition [7] was “inactive”. The “fold change (FC)” value (RAW264.7 [8]) was 0.13, the “fold change (FC)” value (RAW264.7 [9]) was 0.66 and the inhibition (RAW264.7 [9]) was “Active”. For the same compound, the inhibition in vivo at 10 mg/kg (Mus musculus) was 43%, the “fold change (FC)” value (RAW264.7 [10]) was 0.22 and the “fold change (FC)” value (RAW264.7 [11]) was 0.52. For the same compound, the “fold change (FC)” value (RAW264.7 [12]) was 0.61.
